Reference: ChEMBL document CHEMBL1139413, “Discovery of the first potent and orally efficacious agonist of the orphan G-protein coupled receptor 119” (J Med Chem, 2008)
Several values for one entry are separate records, joined by “and”; a condition that tells them apart may be missing. Equal values may be shown once. Activity calls are given as the source filed them. The rule behind the calls is not given here.

Tests used:
[1] = target: T1, Glucose-dependent insulinotropic receptor (Homo sapiens, UniProt Q8TDV5); test: Agonist activity at GPR119 expressed in HEK293 cells assessed as cAMP level by flash plate assay; type: functional, cell-based
T1 sequence (Q8TDV5 whole entry): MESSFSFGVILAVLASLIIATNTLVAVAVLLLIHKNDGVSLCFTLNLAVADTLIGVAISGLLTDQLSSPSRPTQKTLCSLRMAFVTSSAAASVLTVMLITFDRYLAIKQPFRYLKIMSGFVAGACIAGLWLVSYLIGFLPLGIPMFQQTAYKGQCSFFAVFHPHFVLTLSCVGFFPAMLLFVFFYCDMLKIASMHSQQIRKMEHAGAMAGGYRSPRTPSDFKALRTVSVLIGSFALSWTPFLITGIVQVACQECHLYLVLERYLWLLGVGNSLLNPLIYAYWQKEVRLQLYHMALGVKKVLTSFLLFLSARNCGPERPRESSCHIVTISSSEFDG
How it was run: (§1)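 HEK293 cells transiently transfected with GPR119; crude plasma membranes prepared 48 h post-transfection. Membrane adenylyl cyclase read by FlashPlate cAMP kit: 15 µg membrane protein, 60 min at room temperature in 20 mM HEPES pH 7.4 with 10 µM GTP, 0.1 mM ATP, 500 µM IBMX, 10 mM phosphocreatine, creatine phosphokinase. cAMP from on-plate standard curve; usually n = 1 or 2.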

[2] = target: T1, Glucose-dependent insulinotropic receptor; test: Agonist activity at […] transfected in Xenopus dermal melanophore assessed as dispersion of melatonin-induced pigmentation; type: functional
How it was run: (§2)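 Cultured Xenopus dermal melanophores transiently transfected with GPR119 plasmid, plated in 384-well format. At 48 h post-transfection, pigment aggregated with melatonin (10nM, 1 h), then compounds applied for 1 h. Pigment dispersion read as absorbance (light transmission) to build concentration-response curves; EC50 with log SD, number of determinations given.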

[3] = target: T1, Glucose-dependent insulinotropic receptor; test: Inverse agonist activity at GPR119 expressed in HEK293 cells assessed as cAMP level by flash plate assay; type: functional, cell-based; how it was run: as §1
Rattus norvegicus = test: Effect on glucose excursion in Sprague-Dawley rat at 30 mg/kg, po by oral glucose tolerance test; type: functional, organism-based; design: dose 30 mg/kg
[4] = Oral bioavailability in Sprague-Dawley rat at 10 mg/kg; type: ADME, organism-based; conditions: in vivo
How it was run: (§3)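 Rat oral PK: single 10 mg/kg po dose; plasma tmax, Cmax, AUC, terminal t1/2 determined, with oral bioavailability (%F) also reported.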

[5] = target: T2, Glucose-dependent insulinotropic receptor (Rattus norvegicus) (UniProt Q7TQN8); test: Agonist activity at rat GPR119 transfected in Xenopus dermal melanophore assessed as dispersion of melatonin-induced pigmentation; type: functional; how it was run: as §2
T2 sequence (whole entry): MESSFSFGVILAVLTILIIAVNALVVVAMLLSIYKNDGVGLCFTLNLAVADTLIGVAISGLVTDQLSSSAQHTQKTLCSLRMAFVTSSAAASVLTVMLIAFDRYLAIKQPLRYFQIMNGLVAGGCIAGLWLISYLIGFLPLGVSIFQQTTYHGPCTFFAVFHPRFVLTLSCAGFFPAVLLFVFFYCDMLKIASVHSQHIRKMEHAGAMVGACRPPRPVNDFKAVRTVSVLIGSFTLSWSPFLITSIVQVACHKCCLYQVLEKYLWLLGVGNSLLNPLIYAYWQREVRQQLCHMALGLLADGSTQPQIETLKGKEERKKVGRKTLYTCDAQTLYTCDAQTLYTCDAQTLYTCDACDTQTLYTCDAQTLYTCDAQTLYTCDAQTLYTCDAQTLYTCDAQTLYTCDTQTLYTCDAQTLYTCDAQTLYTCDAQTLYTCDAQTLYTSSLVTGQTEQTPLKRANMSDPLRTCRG

[6] = Agonist activity at GPR119 in hamster HIT-T15 cells stimulation of assessed as cAMP production; type: functional, cell-based; conditions: Cricetinae
[7] = Inhibition of cytochrome
[8] = AUC in C57BL/6J mouse at 10 mg/kg, po; type: ADME, organism-based; design: dose 10 mg/kg, route oral; conditions: plasma
How it was run: (§4)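 Mouse oral PK: C57/bl6J mice given a single 10 mg/kg po dose; plasma exposure profile used to derive tmax, Cmax, AUC (area under exposure curve) and terminal t1/2. No iv arm run in mouse.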

[9] = Cmax in Sprague-Dawley rat at 10 mg/kg, po; type: ADME, organism-based; design: dose 10 mg/kg, route oral; conditions: in vivo; how it was run: as §3
Mus musculus [10] = species: Mus musculus; test: Increase in glucose dependent insulin release in diabetic KK/ay mouse by oral glucose tolerance test; type: functional, organism-based
[11] = Half life in C57BL/6J mouse at 10 mg/kg, po; type: ADME, organism-based; design: dose 10 mg/kg, route oral; conditions: in vivo; how it was run: as §4
[12] = Tmax in Sprague-Dawley rat at 10 mg/kg, po; type: ADME, organism-based; design: dose 10 mg/kg, route oral; conditions: in vivo; how it was run: as §3
Mus musculus [13] = test: Increase in glucose dependent insulin release in GPR119 deficient C57BL/6J mouse at 20 mg/kg, po by oral glucose tolerance test; type: functional, organism-based; design: dose 20 mg/kg
[14] = AUC in Sprague-Dawley rat at 10 mg/kg, po; type: ADME, organism-based; design: dose 10 mg/kg, route oral; conditions: plasma; how it was run: as §3
[15] = Tmax in C57BL/6J mouse at 10 mg/kg, po; type: ADME, organism-based; design: dose 10 mg/kg, route oral; conditions: in vivo; how it was run: as §4
Mus musculus [16] = test: Increase in glucose dependent insulin release in wild type C57BL/6J mouse at 20 mg/kg, po by oral glucose tolerance test; type: functional, organism-based; design: dose 20 mg/kg
Canis lupus familiaris = species: Canis lupus familiaris; test: Agonist activity at dog GPR119 transfected in Xenopus dermal melanophore assessed as dispersion of melatonin-induced pigmentation; type: functional; how it was run: as §2
[17] = target: T3, Glucose-dependent insulinotropic receptor (Mus musculus) (UniProt Q7TQP3); test: Agonist activity at mouse GPR119 transfected in Xenopus dermal melanophore assessed as dispersion of melatonin-induced pigmentation; type: functional; how it was run: as §2
T3 sequence (whole entry): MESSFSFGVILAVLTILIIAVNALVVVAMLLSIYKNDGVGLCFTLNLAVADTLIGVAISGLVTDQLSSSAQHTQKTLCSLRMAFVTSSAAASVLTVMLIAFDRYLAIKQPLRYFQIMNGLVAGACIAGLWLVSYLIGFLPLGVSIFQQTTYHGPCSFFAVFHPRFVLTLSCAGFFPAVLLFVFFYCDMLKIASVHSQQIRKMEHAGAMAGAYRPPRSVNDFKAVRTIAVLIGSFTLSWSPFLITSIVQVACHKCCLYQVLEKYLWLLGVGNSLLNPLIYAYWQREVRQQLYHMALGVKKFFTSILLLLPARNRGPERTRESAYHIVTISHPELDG

[18] = Cmax in C57BL/6J mouse at 10 mg/kg, po; type: ADME, organism-based; design: dose 10 mg/kg, route oral; conditions: in vivo; how it was run: as §4
[19] = Half life in Sprague-Dawley rat at 10 mg/kg, po; type: ADME, organism-based; design: dose 10 mg/kg, route oral; conditions: in vivo; how it was run: as §3
Macaca fascicularis = species: Macaca fascicularis; test: Agonist activity at cynomolgus monkey GPR119 transfected in Xenopus dermal melanophore assessed as dispersion of melatonin-induced pigmentation; type: functional; how it was run: as §2
[20] = target: Voltage-gated inwardly rectifying potassium channel KCNH2 (Homo sapiens, UniProt Q12809); test: Inhibition of hERG upto 10 uM by patch clamp assay; type: toxicity
How it was run: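 hERG channel current measured by patch clamp, compound tested up to 10 µM.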

Sequence of Voltage-gated inwardly rectifying potassium channel KCNH2 (Q12809 whole entry): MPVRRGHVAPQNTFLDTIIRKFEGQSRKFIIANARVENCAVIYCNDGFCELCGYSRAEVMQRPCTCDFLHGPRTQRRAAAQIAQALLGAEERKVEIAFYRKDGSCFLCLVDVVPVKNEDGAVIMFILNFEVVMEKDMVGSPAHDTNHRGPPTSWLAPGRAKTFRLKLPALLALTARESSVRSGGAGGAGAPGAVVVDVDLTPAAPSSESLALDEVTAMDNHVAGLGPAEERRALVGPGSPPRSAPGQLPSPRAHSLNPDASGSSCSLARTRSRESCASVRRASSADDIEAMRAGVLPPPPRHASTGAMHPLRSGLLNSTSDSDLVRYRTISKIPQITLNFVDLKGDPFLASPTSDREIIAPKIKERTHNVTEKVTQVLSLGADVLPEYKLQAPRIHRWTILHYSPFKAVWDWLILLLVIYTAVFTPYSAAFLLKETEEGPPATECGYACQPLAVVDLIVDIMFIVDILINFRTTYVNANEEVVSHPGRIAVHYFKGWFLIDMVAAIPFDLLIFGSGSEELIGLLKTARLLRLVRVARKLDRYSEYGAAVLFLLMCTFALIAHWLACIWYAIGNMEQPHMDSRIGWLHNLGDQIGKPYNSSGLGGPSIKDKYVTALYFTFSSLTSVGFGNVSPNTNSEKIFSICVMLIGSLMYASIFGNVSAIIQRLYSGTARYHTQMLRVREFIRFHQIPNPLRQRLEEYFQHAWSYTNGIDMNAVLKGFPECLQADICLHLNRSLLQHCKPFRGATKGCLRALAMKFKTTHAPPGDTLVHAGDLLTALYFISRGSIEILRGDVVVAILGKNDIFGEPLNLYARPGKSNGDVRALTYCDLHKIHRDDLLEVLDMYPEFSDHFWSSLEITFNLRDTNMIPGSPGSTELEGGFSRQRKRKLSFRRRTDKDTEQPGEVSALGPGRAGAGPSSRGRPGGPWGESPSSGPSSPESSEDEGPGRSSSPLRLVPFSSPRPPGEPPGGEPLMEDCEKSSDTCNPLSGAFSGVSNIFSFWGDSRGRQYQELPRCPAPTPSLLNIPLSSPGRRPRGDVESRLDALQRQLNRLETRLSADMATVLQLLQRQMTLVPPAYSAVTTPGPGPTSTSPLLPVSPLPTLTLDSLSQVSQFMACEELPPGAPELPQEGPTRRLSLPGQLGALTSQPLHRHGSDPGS

Work on CCOC(=O)C1CCN(c2ncnc(Nc3ccc(S(C)(=O)=O)cc3)c2[N+](=O)[O-])CC1 yielded an EC50 [1] of 1.2 µM.

With CS(=O)(=O)c1ccc(Nc2ncnc(N3CCC(c4nc(CC5CC5)no4)CC3)c2[N+](=O)[O-])cc1 the EC50 [2] was 0.16 µM.

Molecule CC(C)(C)c1noc(C2CCN(c3ncnc(Nc4ccc(S(C)(=O)=O)cc4)c3[N+](=O)[O-])CC2)n1 has an EC50 [2] of 0.0015 µM.

In the case of CCOC(=O)C1CCN(c2ncnc(Oc3ccc(Br)cc3)c2[N+](=O)[O-])CC1, the IC50 [3] is reported as 0.05 µM.

For CCOC(=O)C1CCN(c2ncnc(Oc3ccc(CCC(C)=O)cc3)c2[N+](=O)[O-])CC1, the EC50 [1] was 1.7 µM.

CS(=O)(=O)c1ccc(Nc2ncnc(N3CCC(c4nc(C5CC5)no4)CC3)c2[N+](=O)[O-])cc1 gave an EC50 [2] of 0.025 µM.

In the case of CCSc1ccc(Nc2ncnc(N3CCC(c4nc(C(C)C)no4)CC3)c2[N+](=O)[O-])cc1, the EC50 [2] is reported as 0.11 µM.

In the case of CC[S+]([O-])c1ccc(Nc2ncnc(N3CCC(c4nc(C(C)C)no4)CC3)c2[N+](=O)[O-])cc1 (stereo not drawn), the EC50 [2] is reported as 0.0171 µM.

Molecule CCOC(=O)C1CCN(c2ncnc(Oc3ccc(-n4cncn4)cc3)c2[N+](=O)[O-])CC1 has an EC50 [1] of 2.5 µM.

CCCc1noc(C2CCN(c3ncnc(Nc4ccc(S(C)(=O)=O)cc4)c3[N+](=O)[O-])CC2)n1 gave an EC50 [2] of 0.43 µM.

For CCOC(=O)C1CCN(c2ncnc(Oc3ccc(S(N)(=O)=O)cc3)c2[N+](=O)[O-])CC1, the EC50 [1] was 3 µM.

Molecule CS(=O)(=O)c1ccc(Nc2ncnc(N3CCC(c4nc(-c5cccc(C(F)(F)F)c5)no4)CC3)c2[N+](=O)[O-])cc1 has an EC50 [2] of 0.024 µM.

CCS(=O)(=O)c1ccc(Nc2ncnc(N3CCC(c4nc(C(C)C)no4)CC3)c2[N+](=O)[O-])cc1 showed an EC50 [2] of 0.017 µM.

With CCOC(=O)C1CCN(c2ncnc(Oc3cc(C(F)(F)F)nn3C)c2[N+](=O)[O-])CC1 the IC50 [3] was 0.084 µM.

CCc1noc(C2CCN(c3ncnc(Nc4ccc(S(C)(=O)=O)cc4)c3[N+](=O)[O-])CC2)n1 showed an EC50 [2] of 0.01 µM.

CCOC(=O)C1CCN(c2ncnc(Oc3ccc(C(=O)CC(=O)OC)cc3)c2[N+](=O)[O-])CC1 gave an EC50 [1] of 1 µM.

Work on CC(C)c1noc(C2CCN(c3ncnc(Nc4ccc(S(=O)(=O)C(C)C)cc4)c3[N+](=O)[O-])CC2)n1 yielded an EC50 [2] of 0.0078 µM.

Molecule CC(C)c1noc(C2CCN(c3ncnc(Nc4ccc(S(C)(=O)=O)c(F)c4)c3[N+](=O)[O-])CC2)n1 has an EC50 [2] of 0.0034 µM.

With CC(C)c1noc(C2CCN(c3ncnc(Nc4ccc(S(C)(=O)=O)cc4F)c3[N+](=O)[O-])CC2)n1 the Activity (Rattus norvegicus) was “inactive”, the bioavailability [4] was 12% and the Activity [5] was 14 nM. The EC50 [6] was 0.0047 µM, the Activity [7] was “inactive” and the AUC [8] was 19.8 µg·h/mL. The Cmax [9] was 126 ng/mL and 250 nM, the Activity (Mus musculus [10]) was “Active” and the half-life [11] was 3.4 h. For the same molecule, the Tmax [12] was 1 h, the Activity (Mus musculus [13]) was “inactive” and the AUC [14] was 0.263 µg·h/mL. The EC50 [2] was 0.00068 µM, the Tmax [15] was 0.5 h and the Activity (Mus musculus [16]) was “Active”. For the same molecule, the Activity (Canis lupus familiaris) was 1.6 nM, the Activity [17] was 12 nM and the Cmax [18] was 4.98 µg/mL. The half-life [19] was 1.1 h, the Activity (Macaca fascicularis) was 0.4 nM and the Activity [20] was “Not Active”.

CC(C)c1noc(C2CCN(c3ncnc(Nc4ccc(S(C)(=O)=O)cc4)c3[N+](=O)[O-])CC2)n1 showed an EC50 [2] of 0.0058 µM.

CCOC(=O)C1CCN(c2ncnc(Oc3ccc(OCCOC)cc3)c2[N+](=O)[O-])CC1 showed an IC50 [3] of 0.5 µM.

In the case of CCCS(=O)(=O)c1ccc(Nc2ncnc(N3CCC(c4nc(C(C)C)no4)CC3)c2[N+](=O)[O-])cc1, the EC50 [2] is reported as 0.0047 µM.

For CS(=O)(=O)c1ccc(Nc2ncnc(N3CCC(c4nc(-c5cccnc5)[n-][o+]4)CC3)c2[N+](=O)[O-])cc1, the EC50 [2] was 0.66 µM.

With CCOC(=O)C1CCN(c2ncnc(Oc3ccc(S(C)(=O)=O)cc3)c2[N+](=O)[O-])CC1 the EC50 [1] was 1.9 µM.

With CCOC(=O)C1CCN(c2ncnc(Nc3ccc(-n4cncn4)cc3)c2[N+](=O)[O-])CC1 the EC50 [1] was 0.4 µM.

With Cc1noc(C2CCN(c3ncnc(Nc4ccc(S(C)(=O)=O)cc4)c3[N+](=O)[O-])CC2)n1 the EC50 [2] was 0.26 µM.

Molecule CCS(=O)(=O)c1ccc(Nc2ncnc(N3CCC(c4nc(C(C)C)[n-][o+]4)CC3)c2[N+](=O)[O-])c(F)c1 has an EC50 [2] of 0.007 µM.

With CC(C)c1nc(C2CCN(c3ncnc(Nc4ccc(S(=O)(=O)C(C)C)cc4F)c3[N+](=O)[O-])CC2)[o+][n-]1 the EC50 [2] was 0.0079 µM.
